Test results reported in ChEMBL document CHEMBL1914305, “Synthesis and structure-activity evaluation of isatin-β-thiosemicarbazones with improved selective activity toward multidrug-resistant cells expressing P-glycoprotein” (J Med Chem, 2011).

Legend:
[1] = Cytotoxicity against human KB-3-1 cells after 72 hrs by MTT assay; type: functional, cell-based; details: KB 3-1, 72 h
Summary of the method: (§1)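 Grown in DMEM with 10% FBS. MTT assay: 4000 cells/well, 24 h settling, serial dilutions of drug, 72 h at 37 °C in 5% CO2. MTT in IMDM 4 h, then acidified ethanol 15 min, A570 with 690 nm background. Three experiments in triplicate. KB-V1-R comes from KB-V1 grown long-term drug-free.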

[2] = Cytotoxicity against vinblastine-selected human KBV1 cells after 72 hrs by MTT assay; type: functional, cell-based; details: KB-V1, 72 h
Summary of the method: as §1, with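 “background. IC50 is the concentration reducing absorbance to 50% of untreated control.” for “background.”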

[3] = Selectivity ratio of IC50 for human KB-3-1 cells to IC50 for human KBV1 cells selected at 1 ug/mL vinblastine; type: functional
Summary of the method: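 Selectivity ratio: IC50 in the parental or empty-vector cells divided by IC50 in the P-gp-expressing cells (KB-V1, or ABCB1-transfected LLC-PK1). MTT assay: 4000 cells/well established for 24 h, then 72 h exposure to serially diluted drug at 37 °C, 5% CO2. MTT for 4 h, acidified ethanol lysis, A570 corrected at A690. IC50 is the concentration giving 50% of untreated absorbance, from at least three experiments.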

Structure (SMILES) | IC50 [1] [µM] | IC50 [2] [µM] | Ratio IC50 [3]
COc1cc(NC(=S)N/N=C2\C(=O)Nc3ccccc32)cc(OC)c1OC | 11.1 | 3.49 | 3.2
CC(C)NC(=S)N/N=C1\C(=O)Nc2ccccc21 | 39.3 | 10.2 | 3.8
CC(C)c1ccc(NC(=S)N/N=C2\C(=O)Nc3ccccc32)cc1 | 9.11 | 1.09 | 8.4
O=C1Nc2ccccc2/C1=N/NC(=S)Nc1ccc(O)cc1 | 35.8 | 21.6 | 1.7
CCCC1CCC(c2ccc(NC(=S)N/N=C3\C(=O)Nc4ccccc43)cc2)CC1 (configuration not stated) | 17.5 | 11 | 1.6
O=C1Nc2ccccc2/C1=N/NC(=S)Nc1c(F)cc(F)cc1F | 38.4 | 7.28 | 5.3
Cc1ccc(NC(=S)N/N=C2\C(=O)Nc3ccccc32)cc1C | 4.37 | 2.2 | 2
O=C1Nc2ccccc2/C1=N/NC(=S)NC12CC3CC(CC(C3)C1)C2 | 3.16 | 1.02 | 3.1
O=C1Nc2ccccc2/C1=N/NC(=S)Nc1cccc(Cl)c1 | 1.87 | 0.64 | 2.9
O=C1Nc2ccccc2/C1=N/NC(=S)Nc1ccc(C(=O)O)cc1 | > 50 | > 50 | –
O=C1Nc2ccccc2/C1=N/NC(=S)NCc1ccccc1 | 11.7 | 7.63 | 1.5
O=C1Nc2ccccc2/C1=N/NC(=S)Nc1cc(F)c(F)c(F)c1 | 4.41 | 2.15 | 2.1
CCCCNC(=S)N/N=C1\C(=O)Nc2ccccc21 | 10.9 | 5.69 | 1.9
O=C1Nc2ccccc2/C1=N/NC(=S)Nc1cccnc1 | > 50 | > 50 | –
CN(C)c1ccc(NC(=S)N/N=C2\C(=O)Nc3ccccc32)cc1 | 6.95 | 2.32 | 3
O=C1Nc2ccccc2/C1=N/NC(=S)Nc1ccccc1 | 3.53 | 1.47 | 2.4
O=C1Nc2ccccc2/C1=N/NC(=S)Nc1ccc(C(F)(F)F)cc1 | 8.59 | 2.1 | 4.1
COc1ccccc1NC(=S)N/N=C1\C(=O)Nc2ccccc21 | 4.96 | 2.69 | 1.8
CNC(=S)N/N=C1\C(=O)Nc2ccccc21 | 35.3 | 19.4 | 1.8
Cc1ccc(NC(=S)N/N=C2\C(=O)Nc3ccccc32)cc1 | 24 | 2.6 | 9.2
O=C1Nc2ccccc2/C1=N/NC(=S)Nc1ccccc1Cl | 2.22 | 1.17 | 1.9
O=C1Nc2ccccc2/C1=N/NC(=S)Nc1cccc2ccccc12 | 5.12 | 2.21 | 2.3
O=C1Nc2ccccc2/C1=N/NC(=S)Nc1ccc2c(c1)CCC2 | 5.8 | 2.85 | 2
O=C1Nc2ccccc2/C1=N/NC(=S)Nc1ccc(Oc2ccccc2)cc1 | 5.72 | 1.67 | 3.4
O=C1Nc2ccccc2/C1=N/NC(=S)NC1CCCCC1 | 9.14 | 4.38 | 2.1
O=C1Nc2ccccc2/C1=N/NC(=S)Nc1ccc(F)cc1 | 14.2 | 1.92 | 7.4
O=C1Nc2ccccc2/C1=N/NC(=S)Nc1ccc(Cl)cc1 | 13.4 | 4.99 | 2.7
CCc1ccc(NC(=S)N/N=C2\C(=O)Nc3ccccc32)cc1 | 4.05 | 1.34 | 3
